CHO parental Ca = counter-screen: ATP calcium response change in parental CHO cells; inhibition, % at 5.6 µM; 0.63% of 330,000 active; parental CHO-K1, ATP-induced calcium, Fluo-8 fluorescence;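 active means inhibition above that plate's mean sample inhibition plus 3 SD, cut at about 26% in these data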
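Measured by: calcium-sensitive Fluo-8 fluorescence / Test system: CHO parental line / Controls: ATP-challenged DMSO wells low, unchallenged DMSO wells high / Measure: % inhibition / Compound: single nominal dose of 5.6 µM per compound / Replicates: single well per compound, no replicates / Reagent: ATP as calcium-mobilizing challenge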
OX1R antag-1 = human HCRTR1 antagonism; CHO/OX1R cells, Fluo-8 calcium fluorescence, orexin A; inhibition, % at 5 µM; 0.43% of 330,000 active; AID 434989;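 active means inhibition above its plate's threshold, mean inhibition of all tested compounds on the plate plus 3 SD, cut at about 37% in these data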
Target sequence (O43613 whole entry, looked up): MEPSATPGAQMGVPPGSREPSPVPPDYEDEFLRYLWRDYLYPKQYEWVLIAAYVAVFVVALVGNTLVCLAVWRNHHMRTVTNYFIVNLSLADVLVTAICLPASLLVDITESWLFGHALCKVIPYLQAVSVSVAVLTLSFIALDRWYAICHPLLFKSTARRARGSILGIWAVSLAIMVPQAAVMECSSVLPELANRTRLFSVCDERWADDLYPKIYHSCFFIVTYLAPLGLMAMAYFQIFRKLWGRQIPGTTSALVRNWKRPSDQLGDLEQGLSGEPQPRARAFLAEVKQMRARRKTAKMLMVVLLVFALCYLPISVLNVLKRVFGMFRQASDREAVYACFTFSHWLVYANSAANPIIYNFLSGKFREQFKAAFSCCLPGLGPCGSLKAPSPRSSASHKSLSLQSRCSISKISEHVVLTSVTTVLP
TAAR1 antagonist = antagonists of human TAAR1 | inhibition, % at 3 µM | CHO RD-HGA16 TAAR1, Fluo-8 calcium fluorescence, antagonist | 1.5% of 360,000 active | AID 624466;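 active means inhibition above a per-plate cutoff, the mean inhibition of test compounds on that plate plus 3 SD, cut at about 49% in these data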
Target sequence (Q96RJ0 whole entry, looked up): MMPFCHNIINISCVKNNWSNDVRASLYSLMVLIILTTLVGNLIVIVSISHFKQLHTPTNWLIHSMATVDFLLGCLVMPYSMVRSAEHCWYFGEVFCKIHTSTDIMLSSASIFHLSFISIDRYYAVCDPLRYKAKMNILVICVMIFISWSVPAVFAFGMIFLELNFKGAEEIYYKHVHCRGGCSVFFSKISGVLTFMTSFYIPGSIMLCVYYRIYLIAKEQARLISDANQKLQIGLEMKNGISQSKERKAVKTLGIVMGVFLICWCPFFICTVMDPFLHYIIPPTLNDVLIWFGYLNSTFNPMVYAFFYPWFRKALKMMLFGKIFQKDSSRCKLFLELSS
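System: CHO RD-HGA16 cells bearing hTAAR1. Reagent: EC80 β-phenethylamine stimulus. Schedule: seeding 17-24 h prior, 75-min 37 °C, 30-min RT dye loading. Signal: Fluo-8 intracellular calcium dye fluorescence, real-time kinetic reads. Read-out: % inhibition from peak post-agonist over basal fluorescence ratio. Benchmarks: vehicle wells and EC80 agonist wells. Replicates: n of 1.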
OX1R antag-2 = OX1R (human) antagonism; O43613; OX1R-expressing cells, FRET antagonist read-out; inhibition, % at 6.6 µM; 1.8% of 330,000 active; in the data active means inhibition mostly above about 38%, no sharp cut-off; inactive means mostly below about 40%
TAAR1 ag = human TAAR1 agonism; Q96RJ0; CHO RD-HGA16 TAAR1, Fluo-8 calcium fluorescence; vehicle wells 0%, saturating PEA agonist 100%; activation, % at 3 µM; 0.99% of 360,000 active; AID 624467;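 active means activation above the mean activation of all test compounds in the run plus 3 SD, cut at about 38% in these data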
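Test system: RD-HGA16 (CHO) cells co-expressing Gα16 and hTAAR1; dosing: one-point dosing at 3 µM (nominal); timing: 17-24 h seeding, 75 min 37 °C dye, 30 min RT; signal: kinetic Fluo-8 calcium fluorescence; read-out basis: % activation relative to PEA EC100 response; controls: DMSO and PEA EC100; replicates: n 1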
OX1R HTRF conf = OX1R (human) antagonism, HTRF confirmed | shares compounds with OX1R antag-2 | OX1R-expressing cells, HTRF antagonist assay | inhibition, % at 6.6 µM | 49% of 1,800 active; in the data active means inhibition above about 55%;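 further: CHO cells expressing OX1R stimulated with orexin A at about EC80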
CHO-K1 HTRF = counter-screen for OX1R antagonists: effect in parental CHO-K1 cells. inhibition, % at 6.6 µM. HTRF counterscreen. 48% of 1,800 active. shares compounds with OX1R antag-2; in the data active means inhibition above about 17%
Of the large screens only hits and unclear results are named; the others gave an inactive call (follow-up assays come after a bar, where shown). Hits are enriched below; roughly 3.9% of the tested compounds scored in any of these assays.

Cc1ccc(O)c(NC(=O)c2cc(-c3ccccc3Cl)on2)c1	OX1R antag-2 89.5 | OX1R HTRF conf 82.9 | CHO-K1 HTRF inactive
COCCN1Cc2cc(C(=O)OC)c3c(c2C1=O)c1cc(OC)ccc1n3S(C)(=O)=O	none (no result: CHO parental Ca, OX1R antag-1, OX1R antag-2)
N#CC1=C(N)Oc2c(oc(CO)cc2=O)C1c1ccsc1 (stereo not given)	OX1R antag-2 92 | OX1R HTRF conf inactive | CHO-K1 HTRF 18
O=C(Nc1ccccn1)c1ccc2ccccc2c1O	none
CN(c1ccccc1)S(=O)(=O)c1ccc(C(=O)NNC(=O)c2ccccc2)cc1	none
Cc1ccc2nc(-c3ccco3)c(Cc3ccccc3C(F)(F)F)n2c1	none (no result: CHO parental Ca, OX1R antag-1, OX1R antag-2)
O=[N+]([O-])C1=CC=C2C(=NC3(CCCCC3)N2O)C1=NCCO	OX1R antag-2 83.5 | OX1R HTRF conf 72.7 | CHO-K1 HTRF 111.8
C=CCOn1c(=O)c(-c2ccc(OC)cc2)[n+]([O-])c2ccccc21	OX1R antag-2 98.3 | OX1R HTRF conf inactive | CHO-K1 HTRF 47.6
Cc1ccc(Cn2c(=N)c(C(=O)NCC3CCCO3)cc3c(=O)n4cccc(C)c4nc32)cc1 (stereo not given)	none
COc1cccc2cc(C(=O)NCc3ccccn3)c(=O)oc12	OX1R antag-2 115.8 | OX1R HTRF conf inactive | CHO-K1 HTRF 33.6
O=[N+]([O-])c1ccc(-n2cccn2)c(-c2nn[nH]n2)c1	OX1R antag-2 108.2 | OX1R HTRF conf inactive | CHO-K1 HTRF 54.0
Nc1sc(Cc2ccccc2)cc1C(=O)c1c(-c2ccccc2)[nH]c2ccccc12	none (no result: CHO parental Ca, OX1R antag-1, OX1R antag-2)
O=C1C=C(c2ccc(-c3ccccc3)cc2)C[C@@H](c2ccc(F)cc2)C1	none
COc1ccccc1NC(=O)c1ccc2c(c1)C(=O)N(Cc1ccco1)C2=O	none (no result: CHO parental Ca, OX1R antag-1, OX1R antag-2)
COc1ccc(-c2cn(CC[C@@H]3CC[C@H](NC(=O)Cc4ccccn4)[C@@H](CO)O3)nn2)cc1	none (no result: CHO parental Ca, OX1R antag-1, OX1R antag-2)
CC(C)n1ncc2c(C(=O)NCCc3ccc(S(N)(=O)=O)cc3)cc(C3CC3)nc21	none (no result: CHO parental Ca, OX1R antag-1, OX1R antag-2)
Cc1ccc2c3c(cccc13)-c1ccccc1C2=O	none
CC(C)NC(=O)C1(C)CN(S(C)(=O)=O)CC(=O)N1CCCN1CCOCC1 (stereo not given)	none (no result: CHO parental Ca, OX1R antag-1, OX1R antag-2)
O=C(CSc1cccc[n+]1[O-])Nc1c(Br)cc([N+](=O)[O-])cc1Br	OX1R antag-2 118 | OX1R HTRF conf inactive | CHO-K1 HTRF 54
CCOC(=O)c1nnn(-c2ccc([N+](=O)[O-])cc2[N+](=O)[O-])c1C	OX1R antag-2 142.8 | OX1R HTRF conf inactive | CHO-K1 HTRF 73.4
Cc1cc2c(c(=O)n1Cc1ccccn1)C(C(C)C)C(C#N)=C(N)O2 (stereo not given)	none
Oc1ccccc1CNc1cnc2ccccc2c1	none
CCc1ccc([C@@H]2CC=C(C(=O)O)[C@H](c3ccc(C)cc3)N2S(=O)(=O)c2ccc(C)cc2)cc1	none
CCCN(CC(=O)Nc1ccccc1C)C(=O)c1ccc(S(=O)(=O)N2CCCCCC2)cc1	none
NS(=O)(=O)c1ccc(Nc2ccc3nonc3c2[N+](=O)[O-])cc1	OX1R antag-2 90 | OX1R HTRF conf 63 | CHO-K1 HTRF 110
Cn1cc(Cl)c(C(=O)N/N=C/c2ccc3c4c(cccc24)CC3)n1	OX1R antag-2 92 (no result: TAAR1 antagonist, TAAR1 ag) | OX1R HTRF conf 84 | CHO-K1 HTRF inactive
Cc1nc2ccc(NC(=O)c3cc(S(=O)(=O)N(C)c4ccccc4)ccc3Cl)cc2s1	none
O=C(Nc1ccccn1)c1ccc2ccccc2n1	OX1R antag-2 85.6 | OX1R HTRF conf 67.9 | CHO-K1 HTRF inactive
CC(=O)c1sc(N/N=C\c2c(O)ccc3ccccc23)nc1C	OX1R antag-2 85 | OX1R HTRF conf 58 | CHO-K1 HTRF inactive
COc1ccc(CCn2c(=N)c(C(=O)N3CCN(C)CC3)cc3c(=O)n4ccccc4nc32)cc1	OX1R antag-2 105.5 | OX1R HTRF conf inactive | CHO-K1 HTRF 51.4
COc1ccc(O)cc1CN1CCN(c2ncc(Cc3ccccc3)cn2)CC1	none (no result: CHO parental Ca, OX1R antag-1, OX1R antag-2)
CN(c1ccccc1)S(=O)(=O)c1cccc(NC(=O)CCNC(=O)c2ccc(Cl)cc2)c1	none
O=C(CSc1cccc2cccc(Cl)c12)NC1=NCCS1	OX1R antag-2 111.9 | OX1R HTRF conf inactive | CHO-K1 HTRF inactive
O=C1C(Oc2ccccc2)C(c2ccc3c(c2)OCO3)N1CCc1ccc(F)cc1 (stereo not given)	none
O=C1C(=O)N(CCCN2CCOCC2)C(c2ccc(F)cc2)/C1=C(/O)c1ccccc1 (stereo not given)	none
c1ccc(N2CCN(c3nc4ccccc4n4cnnc34)CC2)cc1	none
O=C(O)c1c2c(nc3ccccc13)/C(=C/c1c(F)cccc1F)CCC2	OX1R antag-2 113 | OX1R HTRF conf inactive | CHO-K1 HTRF 18
N#CC1=C(N)Oc2c(oc(CO)cc2=O)C1c1cccs1 (stereo not given)	OX1R antag-2 77 | OX1R HTRF conf inactive | CHO-K1 HTRF 22
O=C(NCc1ccccn1)c1cc(-c2ccccc2)nc2ccccc12	none
O=C(CNC(=O)c1ccccc1)c1ccccc1	OX1R antag-2 85 | OX1R HTRF conf inactive | CHO-K1 HTRF inactive
Cc1cc(=O)oc2cc(Oc3ccc([N+](=O)[O-])cc3[N+](=O)[O-])ccc12	OX1R antag-2 89 | OX1R HTRF conf 59 | CHO-K1 HTRF 71
O=[N+]([O-])c1c(Nc2ccccc2O)cc(N2CCOCC2)c2nonc12	OX1R antag-2 80 | OX1R HTRF conf inactive | CHO-K1 HTRF 34
COc1ccccc1N(CC(O)COc1ccc(C)cc1)S(=O)(=O)c1ccccc1 (stereo not given)	OX1R antag-2 78 | OX1R HTRF conf 91 | CHO-K1 HTRF inactive
Cc1ccc(Nc2nc(N)nc(-c3oc4ccccc4c3C)n2)cc1	none (no result: TAAR1 antagonist, TAAR1 ag)
Cc1ccc(F)cc1C(=O)N1CCCCC1c1cc(C(=O)Nc2ccccc2)no1 (stereo not given)	none (no result: CHO parental Ca, OX1R antag-1, OX1R antag-2)
O=C(Nc1cccnc1)c1cccc(S(=O)(=O)N2CCc3ccccc32)c1	none
COc1cc([N+](=O)[O-])c(C(=O)N2CCOCC2)c([N+](=O)[O-])c1	OX1R antag-2 94.0 | OX1R HTRF conf inactive | CHO-K1 HTRF 41.6
COc1ccc(N(CC(=O)NCc2ccccc2OC)S(=O)(=O)c2ccccc2)cc1	none

Screening data (PubChem)
